From ChEMBL document CHEMBL1136957, “Semisynthesis and antiproliferative evaluation of a series of 3'-aminoflavones” (Bioorg Med Chem Lett, 2009) come the findings set out here.

Experiment [1] in a line: Inhibition of tubulin assembly. In outline: (§1)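 Tubulin assembly inhibition run by the Zavala and Guenard method. Reported as percent inhibition at 6.6 x 10^-5 M, or as IC50 for selected compounds.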
Experiment [2] can be described thus: Ratio of IC50 for drug to deoxypodophyllotoxin for tubulin assembly. In outline: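 Inhibition of tubulin assembly was run by the Zavala and Guénard method. Compounds were screened at 6.6 × 10^-5 M, and an IC50 was determined only for the most antiproliferative ones. The value is that IC50 divided by the IC50 of deoxypodophyllotoxin, the reference.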
Experiment [3] concerns HL-60. As to the kind of experiment: Induction of apoptosis in human HL60 cells assessed as caspase 3/7 activation at 10 uM relative to control. It is filed as functional. A digest of the protocol: (§2)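 Apoptosis read in HL60 human leukemia cells as caspase 3/7 activity, using DEVD-AMC as substrate. Reported as the optimal compound concentration with fold activation.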
Experiment [4] deals with HL-60. In words: Induction of apoptosis in human HL60 cells assessed as caspase 3/7 activation at 1 uM relative to control. It is filed as functional. A digest of the protocol: as §2
The subject of experiment [5] is KB. As to the kind of experiment: Cytotoxicity against human KB cells after 72 hrs by MTS assay. In kind it is functional, cell-based. (In general: Tetrazolium assays rely on reduction of a dye to a coloured formazan, in cell work by metabolically active cells.)
Experiment [6] deals with KB. As to the kind of experiment: Cytotoxicity against human KB cells at 1 uM after 72 hrs by MTS assay. In kind it is functional.
In experiment [7] the test system is HL-60. As to the kind of experiment: Induction of apoptosis in human HL60 cells assessed as caspase 3/7 activation at 100 uM relative to control. It is filed as functional. A digest of the protocol:
as §2

A short description of experiment [8]: Inhibition of tubulin assembly at 66 uM. A digest of the protocol:
as §1

The test system of experiment [9] is HL-60. As to the kind of experiment: Induction of apoptosis in human HL60 cells assessed as caspase 3/7 activation at 0.1 uM relative to control. It is filed as functional. A digest of the protocol:
as §2

The source made the active and inactive calls. The calls are words filed in the database; no cut-off is given here.

As for `COc1ccc(-c2cc(=O)c3c(O)c(OC)c(OC)c(OC)c3o2)cc1O`, the IC50 – broadly, the concentration needed to halve the response being measured – in experiment [1] came out at 86000 nM; in experiment [5], 80 nM. Also, the Ratio IC50 in experiment [2] stood at 27. In addition, the “fold change (FC)” value in experiment [3] was determined as 5.2; in experiment [4], 3.8.
With `COc1ccc(-c2oc3c(OC)c(OC)c(OC)c(O)c3c(=O)c2Br)cc1N`, the “fold change (FC)” value in experiment [4] was found to be 3.6. Further, in experiment [6], the inhibition (as a rule, the percentage by which the read-out fell short of the control) at 1 µM came to 55%.
On to `COc1cc(O)c2c(=O)cc(-c3ccc(OC)c(N)c3)oc2c1`, for which the “fold change (FC)” value in [7] was “inactive”. This compound also yielded an inhibition at 1 µM in experiment [6] of 30%.
As to `COc1ccc(-c2oc3c(OC)c(OC)c(OC)c(O)c3c(=O)c2Cl)cc1N`, the inhibition in experiment [8] is 15%. For the same compound, the “fold change (FC)” value in experiment [4] was 4.5. The compound further returned an IC50 in experiment [5] of 140 nM. Also, the inhibition at 1 µM in experiment [6] worked out at 86%.
In turn, `COc1ccc(-c2cc(=O)c3c(O)c(OC)c(OC)c(OC)c3o2)cc1N` returned an inhibition in experiment [8] of 27%. Further, the “fold change (FC)” value in experiment [4] was 6. The compound further gave an IC50 in experiment [5] of 160 nM. Also, the inhibition at 1 µM in experiment [6] came out at 83%.
For `COc1ccc(-c2cc(=O)c3c(OC)c(OC)c(OC)c(OC)c3o2)cc1` [TANGERETIN], in experiment [7], the “fold change (FC)” value was “inactive”. The compound also returned an inhibition at 1 µM in experiment [6] of 12%.
As for `COc1ccc(-c2cc(=O)c3c(O)cc(O)cc3o2)cc1N`, in experiment [7], the “fold change (FC)” value amounted to 4. In addition, in experiment [6], the inhibition at 1 µM came out at 7%.
`COc1ccc(-c2cc(=O)c3c(O)c(OC)c(OC)c(OC)c3o2)cc1[N+](=O)[O-]` came in with an inhibition at 1 µM in experiment [6] of 2%.
Regarding `COc1ccc(-c2cc(=O)c3c(OC)c(OC)c(OC)c(OC)c3o2)cc1[N+](=O)[O-]`, in [6], the inhibition at 1 µM was determined as 3%.
Regarding `COc1ccc(-c2oc3c(OC)c(OC)c(OC)c(O)c3c(=O)c2Br)cc1[N+](=O)[O-]`, in experiment [6], the inhibition at 1 µM came out at 23%.
Regarding `COc1ccc(-c2oc3c(OC)c(OC)c(OC)c(O)c3c(=O)c2OC)cc1O`, the IC50 is 10000 nM in [1] and 20 nM in experiment [5]. The Ratio IC50 in experiment [2] amounted to 3. This compound yielded an inhibition at 1 µM in experiment [6] of 92%. The “fold change (FC)” value in experiment [9] was 5.7.
Regarding `COc1ccc(-c2cc(=O)c3c(O)c(OC)c(OC)c(OC)c3o2)cc1` [GARDENIN B], the “fold change (FC)” value in experiment [7] is 3.8. For the same compound, 1 µM produced 28% inhibition in experiment [6].
On to `COc1ccc(-c2cc(=O)c3c(OC)c(OC)c(OC)c(OC)c3o2)cc1N`, for which the “fold change (FC)” value in experiment [7] is “inactive”. In addition, 1 µM produced 6% inhibition in experiment [6].
